E-selectin induc – E-selectin induction on HUVECs; AID 686992; actives 0.37% (n = 260,000); P16581; HUVEC E-selectin immunofluorescence imaging; normalized: neutral wells 0, TNF-alpha wells 100; activation, % at 7.58 µM;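 active = mean E-selectin-positive cell signal at least 10% of the positive control, reached in at least 60% of replicates, without over 20% cell loss; inconclusive = no rule given, readout overlaps actives, possibly toxicity-flagged; inactive = the rest, including those meeting only one limit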
Target sequence (P16581 whole entry, looked up): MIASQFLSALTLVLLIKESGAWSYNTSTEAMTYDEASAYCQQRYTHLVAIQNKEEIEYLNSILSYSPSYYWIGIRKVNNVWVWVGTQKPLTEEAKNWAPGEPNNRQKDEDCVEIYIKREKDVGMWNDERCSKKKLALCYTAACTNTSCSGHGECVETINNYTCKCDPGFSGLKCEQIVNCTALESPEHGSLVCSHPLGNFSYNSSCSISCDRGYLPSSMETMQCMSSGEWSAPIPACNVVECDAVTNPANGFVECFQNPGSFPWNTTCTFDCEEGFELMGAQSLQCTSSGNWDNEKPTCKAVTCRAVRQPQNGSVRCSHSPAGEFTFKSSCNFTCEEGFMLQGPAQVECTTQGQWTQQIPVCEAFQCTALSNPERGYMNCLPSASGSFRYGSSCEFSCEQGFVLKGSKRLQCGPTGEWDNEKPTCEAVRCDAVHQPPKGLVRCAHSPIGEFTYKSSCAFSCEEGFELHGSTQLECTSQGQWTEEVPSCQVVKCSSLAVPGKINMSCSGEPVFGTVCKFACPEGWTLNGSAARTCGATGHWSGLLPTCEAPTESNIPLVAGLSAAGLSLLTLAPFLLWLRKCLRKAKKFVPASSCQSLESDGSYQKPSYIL
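Read-out: % PE-positive cells | Test system: HUVEC | Doses: One compound dose added by pin transfer | Buffer or medium: EGM-2 over gelatin coat | Signal: Immunofluorescence imaging | Benchmarks: TNF-alpha, DMSO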
SIRT5 block – sirtuin-5 (human) deacylase inhibition | Q9NXA8 | Purified SirT5, succinyl-peptide AMC, trypsin-coupled fluorescence | inhibition, % at 15 µM | actives 1.1% (n = 330,000) | AID 652115; in the data active = inhibition above about 15%; inconclusive = no clear call, values can overlap the other calls
DENV2 CPE rescue – DENV2-induced cell death inhibition | DENV2-infected cells, cytopathic effect rescue, plate reader | CPE inhibition, % at 9.99 µM | actives 1.7% (n = 350,000) | AID 651640; in the data active = CPE inhibition above about 20%, passing the limit was not always enough; inconclusive = no clear call, values can overlap the other calls; tested in BHK-21 cells
Each line names hits and unclear results; the compound was inactive in the other large screens. An excerpt weighted towards active compounds, which were near 2.8% of everything screened.

C[C@@H]1CN([C@H](C)CO)C(=O)c2cc(C3=CCCC3)cnc2O[C@@H]1CN(C)C(=O)Nc1ccc(C(F)(F)F)cc1	DENV2 CPE rescue 33
CCCN1C[C@@H](C)[C@H](OC)CN(C)C(=O)c2cc(NC(=O)Nc3cccc(OC)c3)ccc2OC[C@@H]1C	none (no result: SIRT5 block, DENV2 CPE rescue)
CN1CCCCN2[C@H](CO)[C@H](c3ccc(-c4ccccc4)cc3)[C@H]2C1	DENV2 CPE rescue inconclusive
Cc1ccc(C(=O)Nc2ccc(N3CCN(S(C)(=O)=O)CC3)cc2)cc1C	none (no result: E-selectin induc)
CO[C@@H]1CN(C)C(=O)c2ccc(NC(=O)c3cccc(F)c3)cc2OC[C@H](C)N(C(C)=O)C[C@@H]1C	DENV2 CPE rescue 34
CN(C)CCCNC(=O)[C@H]1[C@H](CO)[C@H]2Cn3c(ccc(-c4cccc(F)c4)c3=O)[C@@H]1N2	none
CCC(=O)N[C@H]1C=C[C@@H](CC(=O)OC)O[C@@H]1CO	none
COC(c1ccccc1)c1nnc(CCC(=O)NC2CCCCC2)o1 (centres undefined)	none (no result: E-selectin induc)
CNC(=O)C[C@@H]1CC[C@H]2[C@H](COc3ccc(NC(=O)Nc4ccccc4F)cc3C(=O)N2C)O1	DENV2 CPE rescue inconclusive
CCNC(=O)[C@H]1[C@H](CO)[C@H]2Cn3c(ccc(C4=CCCC4)c3=O)[C@@H]1N2Cc1ccncc1	none
CCC(=O)N[C@@H]1C=C[C@H](CC(=O)NCC2CC2)O[C@@H]1CO	none
C[C@@H]1CCCCO[C@H](CN(C)S(=O)(=O)c2ccccc2)[C@H](C)CN([C@H](C)CO)C(=O)c2cc(NC(=O)Nc3ccccc3)ccc2O1	none (no result: E-selectin induc)
C/C=C/c1ccc2c(c1)O[C@@H](CN(C)C(=O)C1CCCCC1)[C@@H](C)CN([C@@H](C)CO)S2(=O)=O	none (no result: SIRT5 block, DENV2 CPE rescue)
CC(C)NC(=O)Nc1ccc2c(c1)C(=O)N(C)[C@@H]1CC[C@H](CC(=O)Nc3ccccc3)O[C@@H]1CO2	none
CCNC(=O)C[C@H]1CC[C@@H]2[C@@H](COc3ccc(NC(=O)c4cscn4)cc3C(=O)N2C)O1	none
CCCNC(=O)N1CC2(CN(C(=O)C3CCCCC3)C2)c2c([nH]c3cc(OC)ccc23)[C@H]1CO	none
COc1cccc(C(NC(C)=O)c2nc(/C=C/c3ccccc3)cs2)c1 (centres undefined)	DENV2 CPE rescue 29.7 (no result: SIRT5 block)
O=C(NCC[C@@H]1CC[C@@H](NC(=O)C2CCCCC2)[C@@H](CO)O1)c1cc(Cl)cc(Cl)c1	DENV2 CPE rescue inconclusive
C[C@@H]1CCCCO[C@@H](CN(C)C)[C@H](C)CN([C@@H](C)CO)C(=O)c2cc(NS(=O)(=O)c3cn(C)cn3)ccc2O1	none
Cc1cccc(S(=O)(=O)N[C@H]2CC[C@H](CCNC(=O)Nc3cc(F)ccc3F)O[C@H]2CO)c1	none
C[C@@H]1CN([C@@H](C)CO)C(=O)c2cc(NC(=O)CCC(F)(F)F)ccc2O[C@@H]1CN(C)C(=O)Nc1ccc2c(c1)OCO2	DENV2 CPE rescue 31.2
C[C@@H](NC(=O)[C@@H]1CCCN1C(=O)OC(C)(C)C)c1ccccc1	none
COc1ccc(S(=O)(=O)Nc2ccc3c(c2)CC(=O)N([C@H](C)CO)C[C@@H](C)[C@H](CN(C)Cc2ccc(-c4ccccc4)cc2)O3)cc1	DENV2 CPE rescue 57
CCCNC(=O)C[C@H]1C[C@@H]2c3cc(N(C)C)ccc3O[C@@H]2[C@@H](CO)O1	none
CCC(=O)N1CC[C@H]2[C@H](CO)Nc3ccc(C#Cc4ccc(OC)cc4)cc3[C@H]21	DENV2 CPE rescue 56
CCOc1ccccc1NC(=O)COC(=O)CC(C)(C)CC1=NS(=O)(=O)c2ccccc2N1	SIRT5 block 18 (no result: E-selectin induc)
COc1cccc(Oc2nc(N)ncc2[N+](=O)[O-])c1	E-selectin induc 29
COc1ccc(CNC(=O)CCNC(=O)c2ccco2)cc1OC	DENV2 CPE rescue 39.0
CCc1nnc(N2C(=O)c3ccccc3C2(O)c2ccccc2)s1 (centres undefined)	DENV2 CPE rescue 41 (no result: E-selectin induc)
O=c1cc(O)c2sc3nc4c(c(C(F)(F)F)c3c2[nH]1)CCCCC4	SIRT5 block 16.6
COc1ccc(C#Cc2ccc3c(c2)[C@@H]2[C@@H](CCN2C(=O)C2CCC2)[C@H](CO)N3)cc1	SIRT5 block 17
O=C(Cc1ccccc1)N1CC2(C1)[C@@H](c1ccccc1)[C@H](CO)N2S(=O)(=O)Cc1ccccc1	DENV2 CPE rescue 43 (no result: SIRT5 block)
CC(=O)Nc1ccc2c(c1)C(=O)N(C)[C@H]1CC[C@@H](CC(=O)NCc3ccccc3)O[C@H]1CO2	none
CNC(=O)C[C@@H]1CC[C@@H]2[C@@H](COc3ccc(NC(=O)Nc4cccc(C)c4)cc3C(=O)N2C)O1	none
C[C@H]1CN([C@@H](C)CO)C(=O)c2cc(C#CCc3ccccc3)cnc2O[C@H]1CN(C)Cc1cccnc1	none
COc1cccc(NC(=O)N2CC(=O)N3[C@H](CO)[C@@H](c4ccc(C#CCC5CCCC5)cc4)[C@H]3C2)c1	SIRT5 block 22
Brc1ccccc1-c1ccccc1	none (no result: E-selectin induc, SIRT5 block)
CCOc1ccc(C(=O)COC(=O)C2CCN(c3ccc(C(F)(F)F)cn3)CC2)cc1	DENV2 CPE rescue 74
CO[C@@H]1CN(C)C(=O)c2ccc(NC(=O)Cc3ccccc3)cc2OC[C@@H](C)N(CC2CC2)C[C@@H]1C	none
C[C@H](CO)N1C[C@H](C)[C@@H](CN(C)C(=O)Nc2ccc(F)cc2)Oc2ncc(C3=CCCC3)cc2C1=O	DENV2 CPE rescue 27 (no result: SIRT5 block)
COc1ccc2c3c([nH]c2c1)[C@H](CO)N(C(=O)NC(C)C)CC31CCN(C(=O)NC(C)C)CC1	none
Cc1noc(C)c1S(=O)(=O)N(C)C[C@@H]1Oc2ccc(NC(=O)Cn3cnnn3)cc2C(=O)N([C@@H](C)CO)C[C@@H]1C	SIRT5 block 23
Cc1ccc(S(=O)(=O)N(C)C[C@@H]2Oc3cc(C4=CCCC4)ccc3S(=O)(=O)N([C@H](C)CO)C[C@H]2C)cc1	DENV2 CPE rescue 79
O=C(N[C@H]1CC[C@@H](CC(=O)N2CCCCC2)O[C@@H]1CO)c1ccccn1	none
CCS(=O)(=O)Nc1ccc2c(c1)C(=O)N(C)C[C@H](OC)[C@@H](C)CN(C(=O)COC)[C@H](C)CO2	DENV2 CPE rescue 82
COC(=O)CC(=O)O[C@H]1C=C[C@@H](NC(=O)OC(C)(C)C)C1	none (no result: E-selectin induc)
CCCNC(=O)Nc1ccc2c(c1)C(=O)N(C)[C@@H]1CC[C@H](CC(=O)OC)O[C@@H]1CO2	none
CCOC(=O)C1=C(CS(=O)(=O)c2ccccc2)NC(=O)NC1c1ccc(OC)c(OC)c1 (centres undefined)	none
CN(C)C(=O)C[C@@H]1CC[C@H]2[C@@H](COC[C@@H](O)CN2CC2CCCCC2)O1	none
CCCNC(=O)Nc1ccc2c(c1)C(=O)N(C)C[C@@H](OC)[C@@H](C)CN(C(C)=O)[C@@H](C)CO2	none
C[C@H]1CN([C@@H](C)CO)C(=O)c2cc(NC(=O)Nc3ccc(F)cc3)ccc2O[C@@H]1CN(C)Cc1ccc(Oc2ccccc2)cc1	E-selectin induc inconclusive
C[C@@H]1CN([C@H](C)CO)C(=O)c2cc(NC(=O)Nc3ccc(C(F)(F)F)cc3)ccc2O[C@H]1CN(C)S(=O)(=O)c1ccccc1	DENV2 CPE rescue 33
COCC#Cc1ccc2c(c1)O[C@@H](CN(C)C(=O)C1CC1)[C@H](C)CN([C@@H](C)CO)S2(=O)=O	none
O=C1CSCN1c1ccccc1	none (no result: E-selectin induc)
CO[C@@H]1CN(C)C(=O)c2ccc(NC(=O)NC(C)C)cc2OC[C@@H](C)N(Cc2ccccc2)C[C@H]1C	none
CCCC(=O)N1CC2(CN[C@@H](CO)c3c2c2ccc(OC)cc2n3C)C1	DENV2 CPE rescue inconclusive (no result: SIRT5 block)
Cc1ccc(S(=O)(=O)Nc2ccc3c(c2)C(=O)N([C@H](C)CO)C[C@H](C)[C@H](CN(C)C)OCCCC[C@H](C)O3)cc1	none
COc1ccc(CNC(=O)C[C@@H]2C[C@@H]3c4cc(NS(C)(=O)=O)ccc4O[C@@H]3[C@H](CO)O2)cc1	none
CCS(=O)(=O)N1CCCCN2[C@H](C1)[C@H](c1ccc(-c3cccc(C#N)c3)cc1)[C@@H]2CO	none

Bioassay records from PubChem.
